Compound activity deposited in PubChem by several laboratories.
Diaphorase act: compounds boosting diaphorase resazurin reduction – biochemical, uHTS, resorufin fluorescence, counter-screen for diaphorase-coupled primary assays, primary screen. AID 1229, 2008. actives 0.005% (n = 190,000). activation factor at 20 µM. Diaphorase/resazurin coupled assay, 16 min; active compounds read high; 1 = vehicle wells, 0 = NADH-free wells;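 active means diaphorase activity raised at least twofold by the compound at 20 µM; inactive means activation factor below 2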
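Test system: Clostridium kluyveri diaphorase, purified enzyme; input: enzyme 0.07 U/mL final; buffer or medium: 50 mM HEPES pH 7.4 with 4.542 mM MgCl2, 0.005% Tween 20; also added: 0.114 mM NADH and 0.1 mM resazurin, final amounts; schedule: 16 min enzyme reaction, ambient temperature; technique: fluorescence of resorufin, 544 nm excitation, 590 nm emission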
ATG4B inh: ATG4B protease inhibitors, primary screen, biochemical, fluorescence, uHTS; AID 504462, 2011; actives 0.51% (n = 340,000); inhibition, % at 8.33 µM; ATG4B cleavage of LC3-PLA2, NBD-HPC fluorescence, 1 h; in the data active means inhibition above about 40%
Fh CTSL1 inh: Fasciola hepatica cathepsin L1 inhibitors, primary screen, counter-screen for PFM18AAP inhibitor project, biochemical, QFRET, fluorogenic peptide substrate; recombinant F. hepatica cathepsin L1, Z-Leu-Arg-MCA fluorescence; actives 0.49% (n = 300,000); inhibition, % at 5.96 µM;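 active means inhibition above the mean of all tested compounds plus 3 SD, set per screening campaign, cut at about 17% in these data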;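 further: 0% = plate median of test compound wells and 100% = 1 µM Z-Phe-Ala-diazomethylketone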
Diaphorase inh: diaphorase inhibitors and chemical oxidizers, primary screen, counter-screen for diaphorase-coupled primary assays, biochemical, uHTS, resorufin fluorescence; diaphorase resazurin-to-resorufin fluorescence, NADH, 16 min; bacterial (C. kluyveri) enzyme, not human; inhibition, % at 20 µM; actives 0.69% (n = 190,000);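 active means primary screen inhibition at 20 µM above a set limit, cut at about 50% in these data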;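 further: plate controls were DMSO with full reaction for no effect and wells lacking NADH for full effect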
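Assay system: diaphorase enzyme from Clostridium kluyveri. Quantity: enzyme working solution with 0.14 U/mL diaphorase. Schedule: reaction incubation of 16 min at room temperature. Technique: resorufin fluorescence, excitation 544 nm, emission 590 nm. Controls: No-NADH positive control and DMSO neutral control.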
HKDC1 inhibitor: HKDC1 hexokinase inhibitors, primary screen, biochemical, fluorescence, uHTS. Q2TB90. recombinant HKDC1, G6PDH/diaphorase resazurin coupled fluorescence. inhibition, % at 20 µM. actives 0.16% (n = 340,000);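 active means inhibition above about 35% when tested at 20 µM, limit read from the data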;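 further: plate controls were DMSO wells with enzyme for no effect and DMSO wells lacking enzyme for full effect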
Target sequence (Q2TB90 whole entry, looked up): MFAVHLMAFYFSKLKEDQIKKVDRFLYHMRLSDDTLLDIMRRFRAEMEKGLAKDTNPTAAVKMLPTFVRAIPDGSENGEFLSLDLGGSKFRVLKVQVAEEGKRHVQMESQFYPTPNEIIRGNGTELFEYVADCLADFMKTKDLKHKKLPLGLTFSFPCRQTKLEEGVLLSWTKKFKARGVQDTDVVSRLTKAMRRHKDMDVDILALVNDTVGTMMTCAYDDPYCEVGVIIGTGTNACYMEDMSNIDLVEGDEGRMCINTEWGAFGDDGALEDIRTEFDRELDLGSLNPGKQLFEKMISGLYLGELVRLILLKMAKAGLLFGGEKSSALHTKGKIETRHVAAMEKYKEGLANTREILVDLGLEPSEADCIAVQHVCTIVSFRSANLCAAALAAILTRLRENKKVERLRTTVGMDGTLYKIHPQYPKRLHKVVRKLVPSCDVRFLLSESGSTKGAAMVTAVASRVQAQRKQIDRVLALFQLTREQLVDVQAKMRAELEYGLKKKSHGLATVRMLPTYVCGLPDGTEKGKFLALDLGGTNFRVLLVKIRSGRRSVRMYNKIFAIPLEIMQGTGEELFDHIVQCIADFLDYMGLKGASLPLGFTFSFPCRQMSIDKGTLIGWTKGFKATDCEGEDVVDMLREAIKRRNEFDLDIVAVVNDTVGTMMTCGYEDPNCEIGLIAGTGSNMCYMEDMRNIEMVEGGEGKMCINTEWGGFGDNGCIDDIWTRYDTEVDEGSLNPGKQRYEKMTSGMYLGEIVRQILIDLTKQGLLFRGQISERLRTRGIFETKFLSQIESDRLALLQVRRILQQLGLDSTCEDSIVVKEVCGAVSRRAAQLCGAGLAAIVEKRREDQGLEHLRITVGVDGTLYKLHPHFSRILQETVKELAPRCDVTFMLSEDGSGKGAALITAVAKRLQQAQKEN
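Test system: recombinant HKDC1 (HK5) hexokinase enzyme, produced in-house; Amount: enzyme 5 µg/mL final; Buffer or medium: Tris pH 8.0 buffer with MgCl2, Tween-20, BSA, BME; Reagent: glucose and ATP substrates; Doses: 20 µM test compound, 1% DMSO; Incubation: 90 min reaction incubation at room temperature, dark; Detection: resorufin fluorescence at 613 nm.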
Starred values were filed as active, the others as inactive; x = no result given. Sampled rows, rich in hits. Any-hit rate of the full collection: about 1.4%.

SMILES	Diaphorase act	ATG4B inh	Fh CTSL1 inh	Diaphorase inh	HKDC1 inhibitor
O=Nc1ccc(NOC(=O)c2ccccc2)cc1	0.9	-4.9	0.1	9.7	-4.9
Cc1ccccc1C(=O)N(C)Cc1ccccc1	0.9	-0.9	16.8*	11.4	-5.3
CCOC(=O)C1CN(S(=O)(=O)c2ccccc2)CCN1S(=O)(=O)c1ccccc1 (stereo not given)	1	-5.8	3.4	0.9	-11.3
CC(C)NC[C@H](O)COc1cccc2[nH]ccc12	x	3.7	86.4*	x	-2.2
CCO[C@@H]1OC(C(=O)Nc2ccccc2)=C[C@H](c2ccc(Br)cc2)[C@H]1CCCO	0.4	-22.3	6.5	56.1*	2.9
O=C(CSc1nc2ccc([N+](=O)[O-])cc2[nH]1)NC1CCCC1	0.9	-8.9	-2.1	8.7	16.2
CC(C)c1nc2sc3c(SCC(=O)NCc4ccco4)ncnc3c2c2c1CCC2	0.4	13.6	-0.9	55.5*	15.4
CCOC(=O)COn1c(-n2nc(C)cc2C)nc2ccccc2c1=O	x	8.4	0.5	x	0.1
Cc1nn(C)c(Sc2ccccn2)c1[N+](=O)[O-]	x	-4.0	-1.6	x	1.1
CCCN1Cc2cccc(C(=O)NCc3ccc4c(c3)OCO4)c2C1=O	0.9	-4.5	-5.4	13.0	-6.3
CC(=O)Oc1oc(-c2ccccc2)nc1/C=N/c1ccccn1	1	-13.4	26.0*	4.5	3.9
COc1ccc(/C=N\NC(=O)/C(=C\Nc2nccc(C)n2)NC(=O)c2ccccc2)cc1	0.9	-8.6	20.1*	13.1	-9.7
CC1CCC(N2CCN(C(=O)c3ccccc3F)CC2)CC1 (stereo not given)	x	5.0	-1.7	x	-6.4
COC(=O)c1ccc(N2NC(=O)/C(=C/c3ccc(-c4ccc(Cl)c(C(=O)O)c4)o3)C2=O)cc1	0.3	8.6	x	73.5*	11.7
Cc1cccc(NC(=O)C(=O)NCC2CCCN2S(=O)(=O)c2ccccc2)c1 (stereo not given)	x	2.4	5.9	x	-3.7
CSCCC1NC(=O)N(CC(=O)N2CCc3ccccc3C2)C1=O (stereo not given)	x	-7.1	x	x	-3.5
CCc1ccc(CNC(=O)C2CC(=O)N(C3CCCC3)C2)cc1 (stereo not given)	x	0.9	16.3	x	-3.4
CN(Cc1c(O)ccc2c1oc(=O)c1ccccc12)C1CCCCC1	0.1	-3.6	-4.7	93.8*	22.3
CCN(CC)c1ccc(/C=N/NC(=O)c2nnn(-c3nonc3N)c2-c2ccc(C)cc2)cc1	x	-4.0	3.2	x	0.5
O=C(CC(c1ccc(F)cc1)c1ccco1)N1CCCC1 (stereo not given)	1	-13.2	35.7*	2.0	-0.3
CC1CC(C)CN(CCC(=O)Nc2ccc(Br)cc2)C1 (stereo not given)	x	-2.6	17.6*	x	-5.9
O=C1C2CCCCN2C(=O)N1CCN1CCN(c2ccc([N+](=O)[O-])cc2)CC1 (stereo not given)	0.8	-9.6	4.9	19.6	-10.0
CCOC(=O)c1ccccc1NC(=O)c1ccc2nccnc2c1	0.5	-3.2	-0.8	54.9*	-1.6
O=C1NC(=O)C2(C=C(c3ccccc3)C(O)(c3ccccc3)C2)N1 (stereo not given)	x	-1.0	x	x	4.2
COc1ccc(NC(=O)C(=O)NCCC2CCCCN2S(=O)(=O)c2ccccc2)cc1 (stereo not given)	x	-8.8	0.3	x	-1.1
SMILES	Diaphorase act	ATG4B inh	Fh CTSL1 inh	Diaphorase inh	HKDC1 inhibitor
Nc1ccc2c(c1)OC1(CCCC1)O2	0.5	-15.2	-1.6	52.0*	15.5
Cc1ccc(C2C(C#N)=C(N)SC(N)=C2C#N)o1	0.3	x	0.0	65.8*	x
Cc1cccc(C(=O)N=c2c(C#N)cc3c(=O)n4cccc(C)c4nc3n2Cc2ccco2)c1	0.4	-3.6	2.6	60.5*	31.9
O=C(OCCCOC(=O)c1ccc([N+](=O)[O-])o1)c1ccc([N+](=O)[O-])o1	x	-5.0	22.6*	x	7.6
Oc1ccc(-c2nccc(-c3ccc(F)cc3)n2)cc1	x	-20.6	-0.1	x	1.7
Oc1ccc2ccccc2c1CNc1cnc2ccccc2c1	0.4	-13.1	-0.1	59.6*	11.7
Cc1cn2c(=O)c(C(=O)N3CCN(c4ccccc4F)CC3)cnc2s1	x	11.2	2.5	x	-0.4
N#CCCN(C(=O)COC(=O)c1cc(=O)c2ccccc2o1)c1ccccc1	x	-9.8	x	x	0.7
CCN(CC)S(=O)(=O)c1cccc(-c2n[nH]c(=S)n2/N=C/c2ccc(OC(F)F)cc2)c1	0.5	-0.6	3.8	52.9*	-2.7
COc1ccc(NS(=O)(=O)c2ccc(C(=O)N(C)Cc3cccs3)cc2)cc1	x	-4.0	x	x	2.0
O=C1CCNc2cc3ccccc3cc21	0.3	-0.8	-4.4	65.9*	17.9
Cc1ccc2nc(N3CCCCC3)c(C=O)c(=O)n2c1	1	x	-5.3	-0.5	x
Cc1ccnc(N=Cc2nc(-c3ccccc3Br)oc2O)c1	1	7.8	66.6*	-3.8	1.9
Cc1ccc2[nH]c(=O)c(C(c3nnnn3Cc3ccccc3)N3CCc4ccccc43)cc2c1 (stereo not given)	0.5	-13.3	4.5	47.0	14.3
O=C1CCCC2=C1C(c1ccco1)Nc1ccc(C(=O)c3ccccc3)cc1N2 (stereo not given)	0.3	4.5	3.6	67.6*	10.3
COc1ccc(C2CC(=O)N3CN(c4ccc(C)c(Cl)c4)CSC3=C2C#N)cc1 (stereo not given)	0.5	-0.4	2.9	50.0*	17.6
O=C(COC(=O)CNC(=O)c1ccc(Cl)cc1Cl)Nc1ccc(N2CCOCC2)cc1	0.9	1.8	17.3*	9.3	-4.6
C#CCN1C(=O)C(O)(CC(=O)c2ccc3c(c2)OCCO3)c2ccccc21 (stereo not given)	0.9	-8.2	1.1	10.8	-0.9
COc1ccc(NC(=O)N2CCN(CCC#N)CC2)cc1	0.9	-6.7	16.9*	5.4	1.0
COc1ccc(CCNC(=O)CCCN2C(=O)C(c3ccccc3)Oc3cccnc32)cc1OC (stereo not given)	x	-1.9	-4.8	x	-2.9
CCCn1ncc([C@@H]2C[C@H]3CN(Cc4cccc(Cl)c4)C(=O)[C@]34CCCN24)c1C	0.4	5.8	3.9	59.5*	8.2
CCCN(CCC)C(=O)CC(c1ccc(F)cc1)c1ccco1 (stereo not given)	0.8	-6.0	57.3*	16.5	3.8
